High-throughput results (PubChem BioAssay)
TCR-CD3 inh: human TCR-CD3 binding inhibition; 0.37% of 360,000 active; TAMRA-labeled TCR probe fluorescence, biochemical; inhibition, % at 9.4 µM; AID 651800; in the data active means inhibition above about 19%;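 further: recombinant mutant TCR 2C K166C tagged with TAMRA read by polarization; 0% = receptor in buffer alone and 100% = receptor with positive control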
mABHD4 FP: ABHD4 (mouse) inhibition, primary FP screen; purified mABHD4, FP-Rh probe fluorescence polarization; AID 720543; Q8VD66; 0.54% of 370,000 active; inhibition, % at 8.92 µM;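 active means inhibition exceeding the mean over every tested compound plus 3 SD, cut at about 30% in these data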;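 further: 0% = plate median of compound wells and 100% = S159A mutant with DMSO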
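Assay system: Wild-type mouse ABHD4 protein | Medium: HEPES pH 7.0 buffer, 150 mM NaCl, 0.01% Pluronic F-127 | Incubation: Enzyme–compound pre-incubation 45 min, then probe 60 min, both 25 °C | Technique: Fluorescence polarization with parallel and perpendicular emission, 525/598 nm | Evaluation: % inhibition of FP-Rh probe binding versus controls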
HTRA1 inh: HTRA1 (human) protease inhibition; Q92743; recombinant HTRA1, FP-rhodamine activity-based probe, fluorescence polarization; inhibition, % at 5.96 µM; 0.5% of 340,000 active; AID 504803; in the data active means inhibition above about 36%;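 further: 0% = enzyme with DMSO and 100% = wells lacking enzyme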
SIAE inh: human SIAE inhibition, primary screen; 0.69% of 370,000 active; SIAE FP-Rh probe binding, fluorescence polarization; AID 1053197; inhibition, % at 9.66 µM;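 active means inhibition above a cutoff: mean of compounds within the control limits plus 3 SD of those, cut at about 17% in these data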;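 further: 0% = plate median of compound wells and 100% = probe without SIAE protein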
PRMT1 FP inh: inhibitors of human PRMT1; recombinant PRMT1, activity-based probe fluorescence polarization; inhibition, % at 2.79 µM; 1.3% of 370,000 active;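 active means inhibition above about 21% made by adding two undisclosed values, limit read from the data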
Target sequence (Q99873 whole entry, looked up): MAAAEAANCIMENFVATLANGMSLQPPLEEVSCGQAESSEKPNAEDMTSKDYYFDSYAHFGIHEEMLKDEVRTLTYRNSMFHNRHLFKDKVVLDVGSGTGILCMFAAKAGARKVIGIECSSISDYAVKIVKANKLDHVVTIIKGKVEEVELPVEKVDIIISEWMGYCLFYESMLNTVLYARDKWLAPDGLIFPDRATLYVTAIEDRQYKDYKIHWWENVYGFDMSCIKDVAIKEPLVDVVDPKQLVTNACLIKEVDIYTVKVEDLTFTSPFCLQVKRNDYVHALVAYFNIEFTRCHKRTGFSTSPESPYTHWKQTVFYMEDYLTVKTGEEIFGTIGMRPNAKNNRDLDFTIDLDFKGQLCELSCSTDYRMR
PRMT1 inh conf: PRMT1 (human) inhibition, FP confirmation | shares compounds with PRMT1 FP inh | recombinant His-PRMT1, activity-based probe fluorescence polarization | inhibition, % at 2.79 µM | 42% of 3,300 active;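 active means mean inhibition across replicates above the hit cutoff derived for the earlier primary screen, cut at about 22% in these data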
Starred values were filed as active, the others as inactive; · = not tested or not shown. This is a sample that favours compounds with a hit; in the whole collection about 2.6% have one here.

SMILES | TCR-CD3 inh | mABHD4 FP | HTRA1 inh | SIAE inh | PRMT1 FP inh | PRMT1 inh conf
COc1cccc(CNc2nc3cc(-c4ccccc4C)sc3c(=O)n2C)c1 | 0 | -46 | · | -31 | 0 | ·
CCCCCCC(=O)N(O)C1CC(=O)N(c2ccc(F)cc2)C1=O (stereo not given) | 3 | 2 | -10 | -5 | 70* | 97*
COc1cccc(CNC(=O)C2CCN(c3nc(OC)nc(OC)n3)CC2)c1 | · | -5 | · | 9 | -6 | ·
C=CCn1c(SCC(=O)c2ccc(O)c(O)c2)nnc1-c1cccnc1 | 18 | 18 | 16 | 8 | 11 | ·
COc1ccc(C(=O)NC(=S)NC2CCSC2=O)cc1 (stereo not given) | 7 | -4 | -1 | 7 | 29* | 7
C[C@@H]1ON(C)[C@H]2C[C@H]3c4[nH]c5c(-c6ccc7c(c6)OCO7)cccc5c4CCN3C[C@@H]12 | · | 5 | · | 2 | 0 | ·
Cc1ccc(S(=O)(=O)NNc2nc3ccccc3nc2C(F)(F)F)cc1 | 0 | 5 | 1 | 0 | 81* | 18
O=[N+]([O-])c1ccc(C(=S)N2CCN(c3ccc(F)cc3)CC2)cc1 | 0 | 4 | -10 | 4 | 3 | ·
N#Cc1nccnc1S(=O)(=O)c1cccs1 | -1 | 3 | · | -4 | 84* | 82*
COC(=O)C1CN(Cc2ccccc2)CCS(=O)(=O)N1Cc1ccccc1 (stereo not given) | · | -1 | · | -2 | -3 | ·
CC(=NNC(=S)N1CCCC1)c1ccccn1 | 4 | 6 | 4 | 1 | 12 | ·
O=C1C=CC(=Nc2cccc3c2C(=O)c2ccccc2-3)O1 | · | · | -7 | · | · | ·
O=[N+]([O-])c1cc(-c2csc(NC(CO)c3nc4ccccc4n3CCOCCO)n2)ccc1Cl (stereo not given) | 7 | 13 | -9 | 6 | 37* | 10
Cc1ccc(NCCC(=O)c2cccc([N+](=O)[O-])c2)cc1 | -1 | 5 | -4 | 7 | 33* | 54*
COc1cccc(CNC(=O)CN2CCCc3ccccc32)c1OC | · | 4 | · | 4 | 9 | ·
O=C(NC(Cc1ccccc1)C(=O)O)/C(=C/c1ccco1)NC(=O)c1cccc(Br)c1 (stereo not given) | 2 | 12 | -3 | -2 | 25* | 7
CC(C)(C)OC(=O)n1cc(-c2ccccc2)c2c(-c3ccccc3)c(O)ccc21 | · | 10 | · | 5 | -4 | ·
O=C(CSc1nc(O)cc(=O)[nH]1)N1CCCc2ccccc21 | 3 | 2 | -2 | 14 | 26* | 7
O=C(O)CN1C(=O)C2C3CC(C2C1=O)C1C(c2ccc(Cl)cc2)c2sc(=O)[nH]c2SC31 (stereo not given) | -13 | 2 | 5 | 9 | 64* | 15
C#CCN1C(=O)[C@@](O)(c2cccn2C)c2cc(F)ccc21 | · | -7 | · | -1 | -4 | ·
Fc1cccc(/C=C2\CCCC3=C2NC(=S)NC3c2cccc(F)c2)c1 (stereo not given) | -9 | -2 | -46 | 0 | 64* | 18
CN1C(=O)c2cc(NC(=O)Nc3ccccc3)ccc2OC[C@H]2O[C@@H](CC(=O)N[C@H]3CCN(Cc4ccccc4)C3)CC[C@@H]21 | · | 8 | · | -3 | 3 | ·
Cc1cccc2sc(=S)[nH]c12 | -1 | -8 | · | 12 | 28* | 16
CC(=O)OCC1=C(C(=O)O)N2C(=O)C(NC(=O)C(C)Cn3cc(Cl)cn3)C2SC1 (stereo not given) | 8 | 0 | -3 | 3 | 19 | ·
CCN(C(=O)CSc1nnc(-c2ccc(OC)cc2)n1N)c1c(N)n(Cc2ccccc2)c(=O)[nH]c1=O | -1 | 8 | 8 | 6 | 36* | 28*
SMILES | TCR-CD3 inh | mABHD4 FP | HTRA1 inh | SIAE inh | PRMT1 FP inh | PRMT1 inh conf
O=C(CSc1oc(-c2ccco2)nc1S(=O)(=O)c1ccc(F)cc1)NCC1CCCO1 (stereo not given) | -2 | 6 | 3 | 0 | 45* | 7
CC(C)(C)C1=CC(CC(N)=O)(C(C)(C)C)OC1=O (stereo not given) | -6 | -3 | · | 1 | -3 | ·
COc1ccc([C@H]2OC(=O)C[C@@H]2C(=O)N2CCN(c3ccccc3Cl)CC2)cc1OC | · | -2 | · | -1 | -2 | ·
COc1cc(/C=N/n2cc(-c3ccccc3)[nH]c2=S)cc(OC)c1O | 2 | 13 | 11 | -2 | 47* | 27*
CCCC(=O)Nc1cc(OC)c(NC(=S)Nc2cccc(C)c2)cc1OC | 3 | 25 | 4 | 9 | 39* | -5
O=S(=O)(c1cccc(-c2n[nH]c(=S)n2-c2ccc(OC(F)(F)F)cc2)c1)N1CCOCC1 | 1 | 6 | 11 | 0 | 27* | 15
CC(/C=C/c1ccc(C)o1)=C\C(=O)O | -1 | 2 | -1 | 6 | 30* | 12
O=C(NCc1ccc(Cl)cc1)C1CCCN(c2ncccn2)C1 (stereo not given) | · | 2 | · | 0 | 0 | ·
Cc1ccc(N=c2ssnc2Cl)cc1 | 3 | 7 | 11 | 2 | 70* | 89*
N#Cc1cccc(N=c2ssnc2Cl)c1 | -9 | -3 | · | 8 | 100* | 92*
O=C1C=C(Nc2ccccc2)c2ccccc2C1=O | -1 | 12 | 2 | 3 | 6 | ·
Cc1ccc(-c2nc(C(F)(F)F)cc(=O)[nH]2)cc1 | -6 | -7 | 4 | -3 | 7 | ·
COc1cc(C=Nn2c(-c3n[nH]c4c3CCC4)n[nH]c2=S)ccc1OCc1ccccc1 | · | -3 | · | 3 | 5 | ·
CN=C1S/C(=C/c2cc(C)n(-c3cc(C)ccc3OC)c2C)C(=O)N1C | · | 5 | · | 2 | 0 | ·
Clc1nssc1=Nc1ccc(Br)cc1 | 4 | 4 | 4 | 10 | 72* | 93*
Cn1c(=O)c(=O)n(C)c2cc(N3CCOCC3)c(NS(=O)(=O)c3ccc([N+](=O)[O-])cc3)cc21 | 1 | 0 | 1 | 3 | 25* | 15
COc1ccc(CCN2CC(=O)N3CCc4ccc(N5CCOCC5)cc4C3CC2=O)cc1OC (stereo not given) | 2 | 5 | · | -1 | 2 | ·
COP(=O)(CC(=O)OC(C)(C)C)C(CC(C)C)NC(=O)OCc1ccccc1 (stereo not given) | · | 9 | · | -8 | 1 | ·
